# Key:
# Format in all cases: functional
# [1] = tested on: CCRF-CEM; assay: Growth inhibition of human CCRF-CEM cells after 48 hrs by SRB assay
# Method in brief: (§1)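 NCI 60-cell-line screen. Cells grown in RPMI1640 with 5% fetal calf serum and 2 mM L-glutamine, with inoculum density set by cell line. Preincubated 24 h, then given compound in DMSO at 10^-4 to 10^-8 M (five 10-fold steps) for 48 h continuous exposure. Growth measured by SRB protein assay. GI50, TGI and LC50 reported as –log molar.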
# [2] = tested on: HL-60(TB); assay: Growth inhibition of human HL-60(TB) cells after 48 hrs by SRB assay; settings: HL-60, 48 h
# Method in brief: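 NCI 60-cell-line screen: cells grown in RPMI1640 with 5% fetal calf serum and 2 mM L-glutamine, preincubated 24 h, then exposed to compound in DMSO at five concentrations (10^-4 to 10^-8 M) for 48 h continuous exposure. Growth estimated by sulforhodamine B protein assay; reported as pGI50 (-log molar concentration inhibiting net cell growth by 50%).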
# [3] = Growth inhibition of human […] cells after 48 hrs by SRB assay; method in brief: as §1
# [4] = tested on: SR; assay: Growth inhibition of human SR cells after 48 hrs by SRB assay; method in brief: as §1
# [5] = tested on: EKVX; assay: Growth inhibition of human EKVX cells after 48 hrs by SRB assay; method in brief: as §1
# [6] = tested on: HOP-62; assay: Growth inhibition of human HOP62 cells after 48 hrs by SRB assay; settings: HOP-62, 48 h; method in brief: as §1
# [7] = tested on: NCI-H460; assay: Growth inhibition of human NCI-H460 cells after 48 hrs by SRB assay; settings: NCI-H460, 48 h; method in brief: as §1
# [8] = tested on: NCI-H522; assay: Growth inhibition of human NCI-H522 cells after 48 hrs by SRB assay; settings: NCI-H522, 48 h; method in brief: as §1
# [9] = tested on: HCT-15; assay: Growth inhibition of human HCT15 cells after 48 hrs by SRB assay; settings: HCT-15, 48 h; method in brief: as §1
# [10] = tested on: HT-29; assay: Growth inhibition of human HT-29 cells after 48 hrs by SRB assay; settings: HT-29, 48 h; method in brief: as §1
# [11] = tested on: KM12; assay: Growth inhibition of human KM12 cells after 48 hrs by SRB assay; settings: KM12, 48 h; method in brief: as §1
# [12] = tested on: SW-620; assay: Growth inhibition of human SW620 cells after 48 hrs by SRB assay; settings: SW-620, 48 h; method in brief: as §1
# [13] = tested on: SF-268; assay: Growth inhibition of human SF268 cells after 48 hrs by SRB assay; settings: SF-268, 48 h; method in brief: as §1
# [14] = tested on: SF-539; assay: Growth inhibition of human SF539 cells after 48 hrs by SRB assay; settings: SF-539, 48 h; method in brief: as §1
# [15] = tested on: SNB-75; assay: Growth inhibition of human SNB75 cells after 48 hrs by SRB assay; settings: SNB-75, 48 h; method in brief: as §1
# [16] = tested on: Malme-3M; assay: Growth inhibition of human MALME-3M cells after 48 hrs by SRB assay; method in brief: as §1
# [17] = tested on: M14; assay: Growth inhibition of human M14 cells after 48 hrs by SRB assay; settings: M14, 48 h; method in brief: as §1
# [18] = tested on: SK-MEL-2; assay: Growth inhibition of human SK-MEL-2 cells after 48 hrs by SRB assay; settings: SK-MEL-2, 48 h; method in brief: as §1
# [19] = tested on: MDA-MB-435; assay: Growth inhibition of human MDA-MB-435 cells after 48 hrs by SRB assay; settings: MDA-MB-435, 48 h; method in brief: as §1
# [20] = tested on: SK-MEL-28; assay: Growth inhibition of human SK-MEL-28 cells after 48 hrs by SRB assay; settings: SK-MEL-28, 48 h; method in brief: as §1
# [21] = tested on: SK-MEL-5; assay: Growth inhibition of human SK-MEL-5 cells after 48 hrs by SRB assay; settings: SK-MEL-5, 48 h; method in brief: as §1
# [22] = tested on: IGROV-1; assay: Growth inhibition of human IGROV1 cells after 48 hrs by SRB assay; settings: IGROV-1, 48 h; method in brief: as §1
# [23] = tested on: OVCAR-3; assay: Growth inhibition of human OVCAR-3 cells after 48 hrs by SRB assay; settings: OVCAR-3, 48 h; method in brief: as §1
# [24] = tested on: OVCAR-8; assay: Growth inhibition of human OVCAR8 cells after 48 hrs by SRB assay; settings: OVCAR-8, 48 h; method in brief: as §1
# [25] = tested on: NCI/ADR-RES; assay: Growth inhibition of human NCI/ADR-RES cells after 48 hrs by SRB assay; method in brief: as §1
# [26] = tested on: SK-OV-3; assay: Growth inhibition of human SKOV3 cells after 48 hrs by SRB assay; settings: SK-OV-3, 48 h; method in brief: as §1
# [27] = tested on: 786-0; assay: Growth inhibition of human 786-0 cells after 48 hrs by SRB assay; settings: 786-0, 48 h; method in brief: as §1
# [28] = tested on: A498; assay: Growth inhibition of human A498 cells after 48 hrs by SRB assay; settings: A498, 48 h; method in brief: as §1
# [29] = tested on: CAKI-1; assay: Growth inhibition of human Caki1 cells after 48 hrs by SRB assay; settings: CAKI-1, 48 h; method in brief: as §1
# [30] = tested on: RXF 393; assay: Growth inhibition of human RXF393 cells after 48 hrs by SRB assay; settings: RXF 393, 48 h; method in brief: as §1
# [31] = tested on: TK-10; assay: Growth inhibition of human TK10 cells after 48 hrs by SRB assay; settings: TK-10, 48 h; method in brief: as §1
# [32] = tested on: UO-31; assay: Growth inhibition of human UO31 cells after 48 hrs by SRB assay; settings: UO-31, 48 h; method in brief: as §1
# [33] = tested on: DU-145; assay: Growth inhibition of human DU145 cells after 48 hrs by SRB assay; settings: DU-145, 48 h; method in brief: as §1
# [34] = Growth inhibition of human Hs 578T cells after 48 hrs by SRB assay; method in brief: as §1
# [35] = tested on: BT-549; assay: Growth inhibition of human BT549 cells after 48 hrs by SRB assay; settings: BT-549, 48 h; method in brief: as §1
# [36] = tested on: T47D; assay: Growth inhibition of human T47D cells after 48 hrs by SRB assay; method in brief: as §1
# [37] = tested on: MDA-MB-468; assay: Growth inhibition of human MDA-MB-468 cells after 48 hrs by SRB assay; settings: MDA-MB-468, 48 h; method in brief: as §1
smiles,measurement,setting,value
CCN(CC)c1ccc(C2=NN(C(C)=O)C(c3cc(OC)c(OC)c(OC)c3)C2)cc1 (stereo not drawn),GI50,[1],316 nM
same,TGI,[1]; read-out: pTGI (converted),1000 nM
same,GI50,[2],126 nM
same,TGI,[2]; read-out: pTGI (converted),501 nM
same,GI50,[3],158 nM
same,TGI,[3]; read-out: pTGI (converted),501 nM
same,GI50,[4],63.1 nM
same,TGI,[4]; read-out: pTGI (converted),631 nM
same,GI50,[5],398 nM
same,TGI,[5]; read-out: pTGI (converted),2510 nM
same,GI50,[6],1580 nM
same,TGI,[6]; read-out: pTGI (converted),25100 nM
same,GI50,[7],398 nM
same,TGI,[7]; read-out: pTGI (converted),2000 nM
same,GI50,[8],398 nM
same,TGI,[8]; read-out: pTGI (converted),631 nM
same,GI50,[9],398 nM
same,GI50,[10],398 nM
same,TGI,[10]; read-out: pTGI (converted),1580 nM
same,GI50,[11],316 nM
same,TGI,[11]; read-out: pTGI (converted),12600 nM
same,GI50,[12],316 nM
same,TGI,[12]; read-out: pTGI (converted),15800 nM
same,GI50,[13],794 nM
same,TGI,[13]; read-out: pTGI (converted),20000 nM
same,GI50,[14],316 nM
same,TGI,[14]; read-out: pTGI (converted),631 nM
same,GI50,[15],251 nM
same,TGI,[15]; read-out: pTGI (converted),631 nM
same,GI50,[16],200 nM
same,TGI,[16]; read-out: pTGI (converted),25100 nM
same,GI50,[17],398 nM
same,TGI,[17]; read-out: pTGI (converted),3160 nM
same,GI50,[18],501 nM
same,TGI,[18]; read-out: pTGI (converted),39800 nM
same,GI50,[19],158 nM
same,TGI,[19]; read-out: pTGI (converted),398 nM
same,GI50,[20],794 nM
same,TGI,[20]; read-out: pTGI (converted),20000 nM
same,GI50,[21],398 nM
same,TGI,[21]; read-out: pTGI (converted),3980 nM
same,GI50,[22],794 nM
same,TGI,[22]; read-out: pTGI (converted),31600 nM
same,GI50,[23],398 nM
same,TGI,[23]; read-out: pTGI (converted),10000 nM
same,GI50,[24],398 nM
same,TGI,[24]; read-out: pTGI (converted),5010 nM
same,GI50,[25],200 nM
same,TGI,[25]; read-out: pTGI (converted),501 nM
same,GI50,[26],398 nM
same,TGI,[26]; read-out: pTGI (converted),15800 nM
same,GI50,[27],501 nM
same,TGI,[27]; read-out: pTGI (converted),12600 nM
same,GI50,[28],316 nM
same,TGI,[28]; read-out: pTGI (converted),2510 nM
same,GI50,[29],126 nM
same,TGI,[29]; read-out: pTGI (converted),20000 nM
same,GI50,[30],398 nM
same,TGI,[30]; read-out: pTGI (converted),2510 nM
same,GI50,[31],398 nM
same,TGI,[31]; read-out: pTGI (converted),20000 nM
same,GI50,[32],398 nM
same,TGI,[32]; read-out: pTGI (converted),15800 nM
same,GI50,[33],398 nM
same,TGI,[33]; read-out: pTGI (converted),2000 nM
same,GI50,[34],316 nM
same,TGI,[34]; read-out: pTGI (converted),25100 nM
same,GI50,[35],631 nM
same,TGI,[35]; read-out: pTGI (converted),5010 nM
same,GI50,[36],200 nM
same,TGI,[36]; read-out: pTGI (converted),20000 nM
same,GI50,[37],251 nM
same,TGI,[37]; read-out: pTGI (converted),631 nM

# Reference: ChEMBL document CHEMBL1221342, “Synthesis and in vitro antitumor activity of new 4,5-dihydropyrazole derivatives” (Bioorg Med Chem, 2010)
